Assay results as given in ChEMBL document CHEMBL1154092, “Chiral 3-(4,5-dihydrooxazol-2-yl)phenyl alkylcarbamates as novel FAAH inhibitors: Insight into FAAH enantioselectivity by molecular docking and interaction fields” (Eur J Med Chem, 2009).

Tests used:
[1] = target: T1, Fatty-acid amide hydrolase 1 (Rattus norvegicus, UniProt P97612); assay: Inhibition of FAAH in Wistar rat brain assessed as by liquid scintillation counting
T1 sequence (P97612 whole entry): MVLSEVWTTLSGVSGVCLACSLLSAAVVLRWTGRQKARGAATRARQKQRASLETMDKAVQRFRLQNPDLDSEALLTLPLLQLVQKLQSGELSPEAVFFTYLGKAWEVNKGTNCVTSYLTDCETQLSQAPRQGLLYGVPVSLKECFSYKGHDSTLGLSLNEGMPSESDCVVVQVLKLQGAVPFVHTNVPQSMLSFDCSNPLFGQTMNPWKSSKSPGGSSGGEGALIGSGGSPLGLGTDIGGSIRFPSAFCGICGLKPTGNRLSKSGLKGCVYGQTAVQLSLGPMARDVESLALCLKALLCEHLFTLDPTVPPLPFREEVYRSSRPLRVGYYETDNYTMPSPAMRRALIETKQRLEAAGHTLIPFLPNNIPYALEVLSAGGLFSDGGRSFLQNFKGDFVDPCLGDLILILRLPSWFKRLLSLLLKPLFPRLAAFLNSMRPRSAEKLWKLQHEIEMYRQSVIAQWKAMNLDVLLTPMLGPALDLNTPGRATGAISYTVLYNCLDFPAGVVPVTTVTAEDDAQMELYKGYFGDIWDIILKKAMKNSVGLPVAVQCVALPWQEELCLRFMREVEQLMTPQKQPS
Method in brief: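 Rat cerebrum homogenate (8-week male Wistar, whole brain minus cerebellum, 10,000g supernatant in 0.1 M K phosphate pH 7.4) as enzyme, 18 µg protein. Preincubated with compound 10 min at 37 °C, then 2 μM [³H]AEA (ethanolamine 1-³H) added for 10 min at 37 °C. Buffer has 0.5% BSA, DMSO up to 5%. Stopped with EtOAc. Aqueous [³H]ethanolamine counted. Three independent experiments in duplicate; IC50 by nonlinear regression.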

[2] = target: T2, Monoglyceride lipase (Rattus norvegicus) (UniProt Q8R431); assay: Inhibition of MGL in Wistar rat cerebellar membrane at 100 uM by reversed-phase HPLC relative to control; assay type: cell membranes; conditions: Cerebellum
T2 sequence (whole entry): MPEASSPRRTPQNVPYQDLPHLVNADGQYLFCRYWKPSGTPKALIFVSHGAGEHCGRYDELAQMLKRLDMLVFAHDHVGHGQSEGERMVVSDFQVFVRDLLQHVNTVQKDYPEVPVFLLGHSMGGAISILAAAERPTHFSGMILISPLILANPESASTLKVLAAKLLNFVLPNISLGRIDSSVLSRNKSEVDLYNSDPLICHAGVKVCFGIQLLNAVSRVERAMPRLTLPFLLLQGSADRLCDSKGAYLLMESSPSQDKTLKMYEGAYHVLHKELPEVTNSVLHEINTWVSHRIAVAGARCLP
Method in brief: (§1)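 Cerebellar membranes from 4-week male Wistar rats. 10 µg protein preincubated with compound 30 min at 25 °C in Tris-HCl pH 7.4, EDTA, 0.5% BSA, 1.25% DMSO. Incubation 90 min at 25 °C with 5 µg protein and 50 μM 2-AG (100 mM NaCl, 5 mM MgCl₂). Stopped with acidified acetonitrile at 0 and 90 min. Arachidonic acid by C18 HPLC, UV 211 nm. Activity as % of control, n = 2.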

[3] = target: T3, Monoglyceride lipase (Homo sapiens) (UniProt Q99685); assay: Inhibition of human recombinant MGL by liquid scintillation counting; conditions: concentration not given here
T3 sequence (whole entry): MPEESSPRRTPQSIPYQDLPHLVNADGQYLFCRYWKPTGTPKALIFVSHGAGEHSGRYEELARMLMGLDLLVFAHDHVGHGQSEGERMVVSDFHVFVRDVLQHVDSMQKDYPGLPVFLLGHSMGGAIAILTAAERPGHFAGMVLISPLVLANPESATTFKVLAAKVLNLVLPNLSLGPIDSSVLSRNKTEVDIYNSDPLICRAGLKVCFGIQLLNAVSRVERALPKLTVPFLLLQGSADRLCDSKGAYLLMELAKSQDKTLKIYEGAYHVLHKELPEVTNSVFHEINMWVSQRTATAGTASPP
Method in brief: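 hrMGL preincubated with compound 10 min at 37 °C in 50 mM Tris-HCl pH 7.4, 1 mM EDTA, 0.5% BSA, DMSO ≤5%. Then [³H]2-oleoylglycerol (glycerol-1,2,3-³H) added to 50 μM final for 10 min at 37 °C. Stopped with EtOAc. Aqueous-phase [³H]glycerol counted by liquid scintillation.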

[4] = target: T2, Monoglyceride lipase (Rattus norvegicus); assay: Inhibition of MGL in Wistar rat cerebellar membrane at 1 uM by reversed-phase HPLC relative to control; assay type: cell membranes; conditions: Cerebellum; method in brief: as §1

Structure (SMILES)	IC50 [1] [nM]	inhibition [2] [%]	inhibition [3] [%]	inhibition [4] [%]
C[C@@H]1COC(c2cccc(OC(=O)NC3CCCCC3)c2)=N1	16	16		
C[C@H]1CN=C(c2cccc(OC(=O)NC3CCCCC3)c2)O1	6.8		14	
O=C(NC1CCCC1)Oc1cccc(C2=NCCO2)c1	13			10
C[C@@H]1CN=C(c2cccc(OC(=O)NC3CCCCC3)c2)O1	73		13	
O=C(NC1CCCCC1)Oc1cccc(C2=NCCO2)c1	1.2	22		
C[C@H]1COC(c2cccc(OC(=O)NC3CCCC3)c2)=N1	110	28		
CC1(C)COC(c2cccc(OC(=O)NC3CCCC3)c2)=N1	65	28		
C[C@H]1COC(c2cccc(OC(=O)NC3CCCCC3)c2)=N1	51	28		
COC(=O)[C@@H]1COC(c2cccc(OC(=O)NC3CCCCC3)c2)=N1	9.4	25		
CC1(C)COC(c2cccc(OC(=O)NC3CCCCC3)c2)=N1	46	20		
O=C(NC1CCCCC1)Oc1cccc(C2=N[C@H](Cc3ccccc3)CO2)c1	590	14		
COC(=O)[C@H]1COC(c2cccc(OC(=O)NC3CCCCC3)c2)=N1	90	35		
CCCNC(=O)Oc1cccc(-c2nc3ncccc3o2)c1	680	29		
O=C(NC1CCCCC1)Oc1cccc(C2=N[C@@H](Cc3ccccc3)CO2)c1	2100	17		
CCCNC(=O)Oc1cccc(-c2nc3ncncc3o2)c1	4500		18	
CCCNC(=O)Oc1cccc(C2=NCCO2)c1	33	32		
CCCNC(=O)Oc1cccc(-c2nc3ccccc3o2)c1	3000	26		
O=C(NC1CCCCC1)Oc1cccc(C2=N[C@@H](Cc3c[nH]c4ccccc34)CO2)c1	1900	25		
